Published values of several laboratories.
Compare with care: the assays were run in different laboratories.
Target: Tyrosine-protein kinase CSK (CSK, Homo sapiens, UniProt P41240)

| test | test system | conditions | endpoint | result | SMILES |
| --- | --- | --- | --- | --- | --- |
| enzyme activity, inhibitor | – | 1 µM | activity vs control | 78% | COc1cc(/C=C/C(=O)CC(=O)/C=C/c2ccc(O)c(OC)c2)ccc1O |
| cell-free assay, competition with immobilised ligand | – | 1 µM | remaining binding | 100% | C[C@H](c1cccc(C#N)c1)n1cc(Cl)cc(C(N)=O)c1=N |
| enzyme activity, inhibitor | – | 10 µM | remaining activity | 98% | Cc1sc(C(=O)NC2COC2)cc1-n1cc(NC(=O)Nc2c(F)cccc2Cl)cn1 |
| enzyme activity, inhibitor | – | 1 µM | activity vs control | 26% | Cc1ccc(C(=O)NCc2ccsc2)cc1C#Cc1cn(C(C)C)c2ncnc(N)c12 |
| enzyme activity, inhibitor | – | 0.1 µM | inhibition | -4.9% | CC/C(=N\NC(=O)NCc1cccc(O)c1)c1ccc(O)c(C)c1O |
| enzyme activity, inhibitor | – | 1 µM | inhibition | 49% | COc1cc2ncnc(Nc3ccc(Oc4ccccc4)c(C)c3C)c2cc1OC |
| cell-free assay, competition with immobilised ligand | – | 1 µM | remaining binding | 91% | CCCOc1ccc([C@@H]2[C@@H](C(=O)O)[C@H](c3ccc4c(c3)OCO4)CN2CC(=O)Nc2c(CC)cccc2CC)cc1 |
| cell-free assay, inhibitor | – | 10 µM | remaining signal | -1% | Cc1ccc(NC(=O)c2ccc(C)c(C(F)(F)F)c2)cc1C#Cc1nn(C2CCC(O)CC2)c2ncnc(N)c12 (centres unmarked) |
| cell-free assay, competition with immobilised ligand | – | 1 µM | remaining binding | 100% | COc1cc(-c2cn(C3CCc4ccccc4N(CC(F)(F)F)C3=O)nn2)ccc1-n1ccc(C)n1 (centres unmarked) |
| enzyme activity, inhibitor | – | 10 µM | inhibition | 4% | CS(=O)(=O)Nc1cccc(-c2csc(NC(=O)CSc3nc4nccnc4c(=O)n3CCc3ccccc3)n2)c1 |
| target engagement in cells, inhibitor, chemoproteomics | A-375 | 0.5 µM | inhibition | -14.9% | CCN1CCN(Cc2ccc(NC(=O)c3ccc(C)c(Oc4ccnc5[nH]ccc45)c3)cc2C(F)(F)F)CC1 |
| enzyme activity, inhibitor | – | 0.5 µM | remaining activity | 85% | O=C1Nc2ccc(Cl)cc2C1=Cc1cc(Cl)c(O)c(Cl)c1 |
| cell-free assay, competition with immobilised ligand | – | 1 µM | remaining binding | 100% | Cc1nc(N2CC[C@@H](O)C2)ncc1-c1cc(C(F)(F)F)cc2[nH]ncc12 |
| cell-free assay | – | 0.5 µM | remaining signal | 96.3% | N#CCCc1ccc2c(c1)-c1[nH]c3ccc([N+](=O)[O-])cc3c1CC(=O)N2 |
| enzyme activity, inhibitor | – | 10 µM | remaining activity | 90% | Nc1nc(Nc2ccccc2)sc1C(=O)c1c(F)cccc1F |
| enzyme activity, inhibitor | – | 10 µM | inhibition | 22% | CNC(=O)c1cc(Oc2ccc(NC(=O)Nc3ccc(Cl)c(C(F)(F)F)c3)cc2)ccn1 |

| test | test system | conditions | endpoint | result | SMILES |
| --- | --- | --- | --- | --- | --- |
| enzyme activity, inhibitor, radiometric | – | 1 µM | remaining activity | 87% | CC(C)(C)c1nc2c(s1)c1nc(N)ncc1c1ccc(NS(=O)(=O)c3c(F)cccc3F)c(F)c12 |
| cell-free assay, competition with immobilised ligand | – | 1 µM | remaining binding | 100% | CC(=O)N1CCC(c2ccc(C(=O)NC(=N)N)cc2C(F)(F)F)CC1 |
| enzyme activity, inhibitor | – | 10 µM | remaining activity | 84% | FC(F)c1nc2ccccc2n1-c1nc(N2CCOCC2)nc(N2CCOCC2)n1 |
| enzyme activity, inhibitor, radiometric | – | 10 µM | remaining activity | 94% | COc1cc(Nc2cnc(C#N)c(O[C@H](C)CN(C)C)n2)ncc1-c1cnn(C)c1 |
| cell-free assay, competition with immobilised ligand | – | 1 µM | remaining binding | 88% | Cc1nc(Cc2cccc(C(F)(F)F)c2)sc1-c1ccc(C(N)=O)nc1 |
| enzyme activity, inhibitor, radiometric | – | 5 µM | activity vs control | 100% | FC(F)(F)Oc1cccc(-c2cnc3ccc(-c4ccncc4)nn23)c1 |
| enzyme activity, inhibitor | – | 10 µM | remaining activity | 98% | CC(C)(C)C(=O)c1sc(NC2CCCCC2)nc1N |
| enzyme activity, inhibitor | – | 0.5 µM | activity vs control | 7.11% | Cc1nc(Nc2ncc(C(=O)Nc3c(C)cccc3Cl)s2)cc(N2CCN(CCO)CC2)n1 |
| enzyme activity, inhibitor | – | 10 µM | inhibition | 24% | Cc1ccc(Nc2nccc(N(C)c3ccc4c(C)n(C)nc4c3)n2)cc1S(N)(=O)=O |
| enzyme activity, inhibitor | – | 0.5 µM | remaining activity | 106% | CS(=O)(=O)CCNCc1ccc(-c2ccc3ncnc(Nc4ccc(OCc5cccc(F)c5)c(Cl)c4)c3c2)o1 |
| enzyme activity, inhibitor | – | 0.1 µM | inhibition | 2% | COc1cc2nccc(Oc3ccc(NC(=O)c4c5n(n(-c6ccc(F)cc6)c4=O)CCCC5)cc3)c2cc1OC |
| cell-free assay, competition with immobilised ligand | – | 1 µM | remaining binding | 100% | C[C@@H]1CN(c2cc(-c3nn(C)c4ccc(OC5(C)CC5)cc34)ncn2)C[C@H](C)O1 |
| enzyme activity, inhibitor | – | 1 µM | remaining activity | 95.3% | CC(C)(O)[C@H]1CC[C@H](Nc2ccc3ncc(-c4cccc(C(F)(F)F)c4)n3n2)CC1 |
| enzyme activity, inhibitor | – | 20 µM | remaining activity | 2% | Nc1ncnc2occ(-c3ccc(NC(=O)Nc4cc(C(F)(F)F)ccc4F)cc3)c12 |
| cell-free assay, competition with immobilised ligand | – | 1 µM | remaining binding | 100% | CN(C)C(=O)Cn1cc(-c2nc([C@@](C)(c3ccc(-c4cnc(N)nc4)cc3)C3CC3)no2)cn1 |
| enzyme activity, inhibitor | – | 10 µM | inhibition | 10% | CCN(CC)CCNC(=O)c1c(C)[nH]c(/C=C2\C(=O)Nc3ccc(F)cc32)c1C |
